{"source": "paper PMC8212709", "about": "(Clinical and Translational Science, 2021)", "key": {"[1]": {"settings": "dogs, nonclinical, no reference given, cited from earlier work"}, "BTK": {"molecular_target": "BTK (Homo sapiens, UniProt Q06187)", "sequence (Q06187 whole entry)": "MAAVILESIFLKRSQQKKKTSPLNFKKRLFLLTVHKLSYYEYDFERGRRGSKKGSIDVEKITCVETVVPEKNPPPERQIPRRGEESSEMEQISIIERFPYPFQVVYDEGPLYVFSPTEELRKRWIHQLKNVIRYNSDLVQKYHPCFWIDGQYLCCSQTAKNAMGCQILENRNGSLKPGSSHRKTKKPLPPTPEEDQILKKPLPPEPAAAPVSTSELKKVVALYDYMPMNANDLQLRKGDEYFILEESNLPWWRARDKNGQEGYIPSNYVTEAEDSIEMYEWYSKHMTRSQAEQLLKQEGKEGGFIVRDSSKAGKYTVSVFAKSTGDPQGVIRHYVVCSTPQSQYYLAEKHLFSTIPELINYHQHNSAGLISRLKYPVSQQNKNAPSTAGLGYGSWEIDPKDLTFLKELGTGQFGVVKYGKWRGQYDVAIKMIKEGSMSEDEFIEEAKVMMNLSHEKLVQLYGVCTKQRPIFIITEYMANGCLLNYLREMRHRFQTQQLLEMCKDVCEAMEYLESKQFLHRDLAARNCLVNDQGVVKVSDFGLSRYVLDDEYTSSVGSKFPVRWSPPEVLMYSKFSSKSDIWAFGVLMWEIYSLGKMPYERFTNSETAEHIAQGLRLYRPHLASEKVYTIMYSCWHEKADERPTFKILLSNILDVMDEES", "assay": "BTK occupancy assay in whole blood cell lysates", "type": "in vivo", "how_it_was_run": "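Healthy subjects in SRD cohorts 1–4 (6 test compound, 2 placebo per cohort) took a single oral dose (0.1 mg starting dose, given as solution) or placebo while fasted. Unoccupied BTK in whole-blood cell lysates was captured by a biotin-modified covalent probe of the test compound. Occupancy was computed per postdose time up to 96 h as 100 − [100 × (BTK concentration ÷ predose BTK concentration)].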"}, "[2]": {"settings": "rats, nonclinical, no reference given, cited from earlier work"}, "[3]": {"settings": "nonclinical studies, oral solution; no reference given; cited from earlier work"}, "[4]": {"tested_on": "rat collagen‐induced arthritis model", "settings": "nonclinical, no reference given; cited from earlier work"}}, "note": "Read-outs that look alike come from different tables or passages of the source."}
{"smiles": "C=CC(=O)N1CC[C@H](Oc2nc(-c3n[nH]c(=O)[nH]3)cc3ccccc23)C1", "note": "[TAK‐020]", "values": [{"measurement": "terminal disposition phase elimination half‐life (t1/2z)", "setting": "[1]; after oral administration", "value": "3.8 to 6.7", "unit": "h"}, {"measurement": "oral bioavailability", "setting": "[1]", "value": 8.17, "unit": "%"}, {"measurement": "duration of BTK occupancy > 70%", "setting": "BTK; SRD, 2.5‐mg and 4.4‐mg doses, longest duration investigated", "value": "> 96", "unit": "h"}, {"measurement": "BTK occupancy, maximum and sustained", "setting": "BTK; SRD, single doses ≥ 2.5 mg (2.5‐mg and 4.4‐mg), blood", "value": "> 70", "unit": "%"}, {"measurement": "duration of > 80% BTK occupancy", "setting": "BTK; single doses of 2.5 and 4.4 mg, postdose", "value": 72, "unit": "h"}, {"measurement": "BTK occupancy (%) of TAK‐020 binding sites", "setting": "BTK; single doses of 2.5 and 4.4 mg, up to 72 hours postdose", "value": "> 80", "unit": "%"}, {"measurement": "duration of BTK saturation", "setting": "BTK; single doses ≥2.5 mg", "value": "> 24", "unit": "h"}, {"measurement": "terminal disposition phase elimination half‐life (t1/2z)", "setting": "[2]; after oral administration", "value": "4.4 to 7.3", "unit": "h"}, {"measurement": "oral bioavailability", "setting": "[2]", "value": 13.2, "unit": "%"}, {"measurement": "time of peak plasma concentrations postdose", "setting": "[3]", "value": "≤ 2", "unit": "h"}, {"measurement": "median effective dose", "setting": "[4]", "value": 0.31, "unit": "mg/kg per day"}]}
